Experimental data published in ChEMBL document CHEMBL1122912, “Synthesis and antitumor activity of structural analogues of the anticancer benzophenanthridine alkaloid fagaronine chloride” (1985).

Columns and labels:
Mus musculus [1] = assay: Compound was evaluated for the anticancer activity against P388 lymphocytic leukemia in vivo in mouse at a dosage of 50 mg/kg. The survivals were reported.; assay type: functional
Mus musculus [2] = assay: Compound was evaluated for the anticancer activity against P388 lymphocytic leukemia in vivo in mouse at a dosage of 100 mg/kg and percent treated/control was reported; assay type: functional
Mus musculus [3] = assay: Compound was evaluated for the anticancer activity against P388 lymphocytic leukemia in vivo in mouse at a dosage of 100 mg/kg; assay type: functional
Mus musculus [4] = assay: Compound was evaluated for the anticancer activity against P388 lymphocytic leukemia in vivo in mouse at a dosage of 25 mg/kg and percent treated/control was reported; assay type: functional
Mus musculus [5] = assay: Compound was evaluated for the anticancer activity against P388 lymphocytic leukemia in vivo in mouse at a dosage of 25 mg/kg. The survivals were reported.; assay type: functional
Mus musculus [6] = assay: Compound was evaluated for the anticancer activity against P388 lymphocytic leukemia in vivo in mouse at a dosage of 100 mg/kg and the weight difference was measured.; assay type: functional
Mus musculus [7] = assay: Compound was evaluated for the anticancer activity against P388 lymphocytic leukemia in vivo in mouse at a dosage of 200 mg/kg and the weight difference was measured.; assay type: functional
Mus musculus [8] = assay: Compound was evaluated for the anticancer activity against P388 lymphocytic leukemia in vivo in mouse at a dosage of 50 mg/kg and the weight difference was measured.; assay type: functional
Mus musculus [9] = assay: Compound was evaluated for the anticancer activity against P388 lymphocytic leukemia in vivo in mouse at a dosage of 200 mg/kg, survivals were reported.; assay type: functional
Mus musculus [10] = assay: Compound was evaluated for the anticancer activity against P388 lymphocytic leukemia in vivo in mouse at a dosage of 50 mg/kg and percent treated/control was reported; assay type: functional
Mus musculus [11] = assay: Compound was evaluated for the anticancer activity against P388 lymphocytic leukemia in vivo in mouse at a dosage of 200 mg/kg and percent treated/control was reported; assay type: functional
Mus musculus [12] = assay: Compound was evaluated for the anticancer activity against P388 lymphocytic leukemia in vivo in mouse at a dosage of 25 mg/kg and the weight difference was measured.; assay type: functional
[13] = Compound was evaluated for its cytotoxic activity in vitro KB cell culture system derived from human epidermoid carcinoma; assay type: functional; settings: read-out: ED50 (the source's name)
[14] = Compound was evaluated for its cytotoxic activity in vitro KB cell culture system; assay type: functional; settings: Homo sapiens, read-out: ED50 (the source's name)
Outline: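 Cytotoxicity was measured in cultured KB human cancer cells and reported as ED50 values.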

Mus musculus [15] = assay: Compound was evaluated for the anticancer activity against P388 lymphocytic leukemia in vivo in mouse at a dosage of 12.5 mg/kg and the weight difference was measured.; assay type: functional
Mus musculus [16] = assay: Compound was evaluated for the anticancer activity against P388 lymphocytic leukemia in vivo in mouse at a dosage of 50 mg/kg, survivals were reported.; assay type: functional
Mus musculus [17] = assay: Compound was evaluated for the anticancer activity against P388 lymphocytic leukemia in vivo in mouse at a dosage of 12.5 mg/kg. The survivals were reported.; assay type: functional
Mus musculus [18] = assay: Compound was evaluated for the anticancer activity against P388 lymphocytic leukemia in vivo in mouse at a dosage of 12.5 mg/kg and percent treated/control was reported; assay type: functional
Mus musculus [19] = assay: Compound was evaluated for the anticancer activity against P388 lymphocytic leukemia in vivo in mouse at a dosage of 400 mg/kg and percent treated/control was reported; assay type: functional
Mus musculus [20] = assay: Compound was evaluated for the anticancer activity against P388 lymphocytic leukemia in vivo in mouse at a dosage of 400 mg/kg and the weight difference was measured.; assay type: functional
Mus musculus [21] = assay: Compound was evaluated for the anticancer activity against P388 lymphocytic leukemia in vivo in mouse at a dosage of 200 mg/kg. The survivals were reported.; assay type: functional
Mus musculus [22] = assay: Compound was evaluated for the anticancer activity against P388 lymphocytic leukemia in vivo in mouse at a dosage of 400 mg/kg. The survivals were reported.; assay type: functional
Mus musculus [23] = assay: Compound was evaluated for the anticancer activity against P388 lymphocytic leukemia in vivo in mouse at a dosage of 100 mg/kg. The survivals were reported.; assay type: functional
Mus musculus [24] = assay: Compound was evaluated for the anticancer activity against M5076 sarcoma in vivo in mouse at a dosage of 200 mg/kg and the weight difference was measured.; assay type: functional
Mus musculus [25] = assay: Compound was evaluated for the anticancer activity against M5076 sarcoma in vivo in mouse at a dosage of 100 mg/kg and percent treated/control was reported; assay type: functional
Mus musculus [26] = assay: Compound was evaluated for the anticancer activity against M5076 sarcoma in vivo in mouse at a dosage of 50 mg/kg and the weight difference was measured.; assay type: functional
Mus musculus [27] = assay: Compound was evaluated for the anticancer activity against M5076 sarcoma in mouse at a dosage of 400 mg/kg, survivals were reported; assay type: functional
Mus musculus [28] = assay: Compound was evaluated for the anticancer activity against M5076 sarcoma in vivo in mouse at a dosage of 6.25 mg/kg, survivals were reported.; assay type: functional
Mus musculus [29] = assay: Compound was evaluated for the anticancer activity against M5076 sarcoma in vivo in mouse at a dosage of 100 mg/kg and the weight difference was measured.; assay type: functional
Mus musculus [30] = assay: Compound was evaluated for the anticancer activity against M5076 sarcoma in vivo in mouse at a dosage of 12.5 mg/kg; assay type: functional
Mus musculus [31] = assay: Compound was evaluated for the anticancer activity against M5076 sarcoma in vivo in mouse at a dosage of 100 mg/kg, survivals were reported; assay type: functional
Mus musculus [32] = assay: Compound was evaluated for the anticancer activity against M5076 sarcoma in vivo in mouse at a dosage of 50 mg/kg and percent treated/control was reported; assay type: functional
Mus musculus [33] = assay: Compound was evaluated for the anticancer activity against M5076 sarcoma in vivo in mouse at a dosage of 50 mg/kg, survivals were reported.; assay type: functional
Mus musculus [34] = assay: Compound was evaluated for the anticancer activity against M5076 sarcoma in vivo in mouse at a dosage of 200 mg/kg, survivals were reported; assay type: functional
Mus musculus [35] = assay: Compound was evaluated for the anticancer activity against M5076 sarcoma in vivo in mouse at a dosage of 12.5 mg/kg and percent treated/control was reported; assay type: functional
Mus musculus [36] = assay: Compound was evaluated for the anticancer activity against M5076 sarcoma in vivo in mouse at a dosage of 12.5 mg/kg, survivals were reported.; assay type: functional
Mus musculus [37] = assay: Compound was evaluated for the anticancer activity against M5076 sarcoma in vivo in mouse at a dosage of 25 mg/kg and the weight difference was measured.; assay type: functional
Mus musculus [38] = assay: Compound was evaluated for the anticancer activity against M5076 sarcoma in vivo in mouse at a dosage of 6.25 mg/kg and the weight difference was measured.; assay type: functional
Mus musculus [39] = assay: Compound was evaluated for the anticancer activity against M5076 sarcoma in vivo in mouse at a dosage of 6.25 mg/kg and percent treated/control was reported; assay type: functional
Mus musculus [40] = assay: Compound was evaluated for the anticancer activity against M5076 sarcoma in vivo in mouse at a dosage of 25 mg/kg and percent treated/control was reported; assay type: functional
Mus musculus [41] = assay: Compound was evaluated for the anticancer activity against M5076 sarcoma in vivo in mouse at a dosage of 25 mg/kg, survivals were reported.; assay type: functional
L1210 = assay: Activity against L1210 was reported.; assay type: functional, Mus musculus

In the case of `COc1cc2c[n+](C)c3c(c2cc1OC)Cc1cc(OS(C)(=O)=O)c(OC)cc1-3.[Cl-]`, the Survival (Mus musculus [1]) is reported as 6, the T/C (Mus musculus [2]) is reported as 137% and the Survival (Mus musculus [3]) is reported as 6. For the same compound, the T/C (Mus musculus [4]) was 128%, the Survival (Mus musculus [5]) was 6 and the Weight difference (Mus musculus [6]) was -2.1. It also gave a Weight difference (Mus musculus [7]) of -3.6, a Weight difference (Mus musculus [8]) of -0.6 and a Survival (Mus musculus [9]) of 5. For the same compound, the T/C (Mus musculus [10]) was 136%, the T/C (Mus musculus [11]) was 145% and the Weight difference (Mus musculus [12]) was -1.3. For the same compound, the EC50 [13] was 0.01 µg/mL.

`COc1cc2c[n+](C)c3c(c2cc1OC)Cc1c-3ccc(OS(C)(=O)=O)c1OC.[Cl-]` showed an EC50 [13] of 0.1 µg/mL.

Work on `COc1cc2cc(-c3ccc4c(c3)OCO4)[n+](C)cc2cc1OC.[Cl-]` yielded an EC50 [14] of 0.005 µg/mL.

For `COc1cc2cc(-c3ccc(OC(C)C)c(OC)c3)[n+](C)cc2cc1OC.[Cl-]`, the EC50 [13] was over 100 µg/mL.

`COc1cc2c(cc1O)Cc1c-2[n+](C)cc2cc(OC)c(OC)cc12.[Cl-]` gave a Weight difference (Mus musculus [15]) of 0.1, a Survival (Mus musculus [16]) of 6 and a T/C (Mus musculus [4]) of 138%. For the same compound, the Survival (Mus musculus [5]) was 6, the Weight difference (Mus musculus [8]) was -0.4 and the Survival (Mus musculus [17]) was 5. The T/C (Mus musculus [10]) was 149%, the T/C (Mus musculus [18]) was 130% and the Weight difference (Mus musculus [12]) was -0.1. For the same compound, the EC50 [13] was 0.03 µg/mL.

Compound `COc1cc2c[n+](C)c3c(c2cc1OC)Cc1c-3ccc(O)c1OC.[Cl-]` has a T/C (Mus musculus [19]) of 137%, a T/C (Mus musculus [2]) of 116% and a Weight change (Mus musculus [6]) of 0.2. The Weight change (Mus musculus [7]) was -0.2, the Weight change (Mus musculus [20]) was -1.5 and the Survival (Mus musculus [21]) was 6. For the same compound, the Survival (Mus musculus [22]) was 6, the T/C (Mus musculus [11]) was 134% and the EC50 [13] was 0.4 µg/mL. It also gave a Survival (Mus musculus [23]) of 6.

In the case of `COc1cc2c[n+](C)c3c(c2cc1OC)Cc1cc2c(cc1-3)OCO2.[Cl-]`, the Weight difference (Mus musculus [24]) is reported as -7.2, the T/C (Mus musculus [25]) is reported as 137% and the Weight difference (Mus musculus [26]) is reported as -2. It also gave a Survival (Mus musculus [27]) of 0, a Survival (Mus musculus [28]) of 10 and a Weight difference (Mus musculus [29]) of -4.4. For the same compound, the Weight difference (Mus musculus [30]) was -0.2, the Survival (Mus musculus [31]) was 9 and the T/C (Mus musculus [32]) was 107%. It also gave a Survival (Mus musculus [33]) of 9, a Survival (Mus musculus [34]) of 6 and a T/C (Mus musculus [35]) of 109%. It also gave a Survival (Mus musculus [36]) of 10, a Weight difference (Mus musculus [37]) of -0.3 and a Weight difference (Mus musculus [38]) of -0.8. For the same compound, the T/C (Mus musculus [39]) was 115%, the T/C (Mus musculus [40]) was 113% and the Survival (Mus musculus [41]) was 10.

For `COc1cc2c[n+](C)c3c4cc5c(cc4ccc3c2cc1OC)OCO5.[Cl-]` [NITIDINE CHLORIDE], the T/C (L1210) was 136.
